These results are taken from ChEMBL document CHEMBL2021898, “Prenylated acylphloroglucinols, chipericumins A-D, from Hypericum chinense” (J Nat Prod, 2012).

One experiment concerns KB. Nature of the experiment: Cytotoxicity against human KB cells incubated for 48 hrs at 37 degC. It is filed as functional, cell-based. Put shortly: (§1)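 Human epidermoid carcinoma KB and murine leukemia L1210 cells were cultured with test compounds at various concentrations, dissolved in 1% DMSO, in 100 μL medium at 37 °C for 48 h. IC50 was taken from a plot of log concentration against growth rate of treated cells. Paclitaxel was the positive control.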

For another experiment, the system named is L1210. In words: Cytotoxicity against mouse L1210 cells incubated for 48 hrs at 37 degC. Format: functional, cell-based. The note with it: L1210, 48 h. The method, boiled down: as §1
The test system of the next experiment is Micrococcus luteus. Nature of the experiment: Antimicrobial activity against Micrococcus luteus by broth micro-dilution method. It is filed as functional.
The next experiment deals with Escherichia coli. Nature of the experiment: Antimicrobial activity against Escherichia coli by broth micro-dilution method. Format: functional. In general terms: Dilution methods test growth across graded concentrations, often in twofold steps.
A further experiment concerns Aspergillus niger. In words: Antimicrobial activity against Aspergillus niger by broth micro-dilution method. Format: functional, organism-based.
The subject of experiment [1] is Trichophyton mentagrophytes. In words: Antimicrobial activity against Trichophyton mentagrophytes by broth micro-dilution method. Format: functional, organism-based.
The next experiment relates to Staphylococcus aureus. In words: Antimicrobial activity against Staphylococcus aureus by broth micro-dilution method. Format: functional.
Another experiment deals with Candida albicans. In words: Antimicrobial activity against Candida albicans by broth micro-dilution method. Format: functional, organism-based.
The test system of another experiment is Cryptococcus neoformans. Nature of the experiment: Antimicrobial activity against Cryptococcus neoformans by broth micro-dilution method. Format: functional, organism-based.
Another experiment relates to Bacillus subtilis. In words: Antimicrobial activity against Bacillus subtilis by broth micro-dilution method. Format: functional.

One may read the IC50 as the concentration that inhibits the measured activity by half. High values mean a need for much substance, low ones inhibition by little substance. By MIC is commonly meant the lowest concentration that inhibits growth of the organism. A low value points to inhibition by little substance.

Where only a bound is given, the exact number is not on record here.

For `CC(=O)O[C@H]1C(=O)[C@@]2(C)[C@H]([C@H](OC(=O)c3ccccc3)[C@]3(O)C[C@H](OC(=O)[C@H](O)[C@@H](NC(=O)c4ccccc4)c4ccccc4)C(C)=C1C3(C)C)[C@]1(OC(C)=O)CO[C@@H]1C[C@@H]2O` [PACLITAXEL], the IC50 amounted to 0.0045 µM with KB and 0.12 µM in the experiment with L1210.
Consider `CC(C)C(=O)C1=C2O[C@H](C(C)(C)O)C[C@]2(C)C(=O)[C@]2(C[C@H]3[C@@H](CC[C@@]3(C)O)[C@](C)(O)C2)C1=O` (relative stereo), for which the MIC against Micrococcus luteus, against Escherichia coli, with Staphylococcus aureus and in the experiment with Bacillus subtilis was more than 32 µg/mL throughout. The IC50 in the experiment with Aspergillus niger is more than 32 µg/mL; with KB it was more than 10 µg/mL; in [1] it was more than 32 µg/mL; in the experiment with L1210, more than 10 µg/mL; with Candida albicans, more than 32 µg/mL; in the experiment with Cryptococcus neoformans it was more than 32 µg/mL.
For the compound `CCC(C)C(=O)C1=C(O)[C@@](C)(CC=C(C)C)C(=O)[C@@]2(C[C@H]3[C@@H](CC[C@@]3(C)O)[C@](C)(O)C2)C1=O` (relative stereo), the MIC in the experiment with Micrococcus luteus, in the experiment on Escherichia coli, in the experiment on Staphylococcus aureus and in the experiment with Bacillus subtilis was more than 32 µg/mL throughout. Besides, the IC50 in the experiment with Aspergillus niger is more than 32 µg/mL; in the experiment with KB, more than 10 µg/mL; in experiment [1] it was more than 32 µg/mL; with L1210, more than 10 µg/mL; with Candida albicans, more than 32 µg/mL; in the experiment on Cryptococcus neoformans, more than 32 µg/mL.
With `CCC(C)C(=O)C1=C2O[C@H](C(C)(C)O)C[C@]2(C)C(=O)[C@]2(C[C@H]3[C@@H](CC[C@@]3(C)O)[C@](C)(O)C2)C1=O` (some centres not stated) [CHIPERICUMIN B], the MIC against Micrococcus luteus, in the experiment on Escherichia coli, with Staphylococcus aureus and against Bacillus subtilis was more than 32 µg/mL in each case. Moreover, the IC50 in the experiment on Aspergillus niger was more than 32 µg/mL; in the experiment on KB, more than 10 µg/mL; in experiment [1], more than 32 µg/mL; in the experiment with L1210, more than 10 µg/mL; in the experiment with Candida albicans, more than 32 µg/mL; with Cryptococcus neoformans, more than 32 µg/mL.
Consider `CC(C)=CC[C@]1(C)C(=O)[C@@]2(C[C@H]3[C@@H](CC[C@@]3(C)O)[C@](C)(O)C2)C(=O)C(C(=O)C(C)C)=C1O` (relative stereo), for which the MIC against Micrococcus luteus, in the experiment with Escherichia coli, against Staphylococcus aureus and with Bacillus subtilis was more than 32 µg/mL throughout. The IC50 is more than 32 µg/mL in the experiment with Aspergillus niger; more than 10 µg/mL with KB; more than 32 µg/mL in [1]; more than 10 µg/mL in the experiment on L1210; more than 32 µg/mL in the experiment with Candida albicans; more than 32 µg/mL with Cryptococcus neoformans.
